Experimental data reported in ChEMBL document CHEMBL1126679 (J Med Chem, 1993).

Experiments:
D(2) dopamine receptor [1] = target: T1, D(2) dopamine receptor (Homo sapiens, UniProt P14416); experiment: Intrinsic activity against dopamine D 2 receptor; format: functional; details: Cricetulus griseus
Summary of the method: (§1)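 Membranes from CHO cells stably transfected with D2 receptor. Low-affinity agonist state affinity came from [3H]raclopride displacement with high GTP, and high-affinity state affinity from [3H]U-86170 displacement without GTP.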

[2] = Binding affinity against 5-hydroxytryptamine 1A receptor from bovine hippocampus, used [3H]8-OH-DPAT as radioligand
D(2) dopamine receptor [3] = target: T1, D(2) dopamine receptor; experiment: Compound was tested for agonistic activity against D2 receptor from cloned CHO cells, used [3H]U-86170 as radioligand; format: functional, cell-based, Cricetulus griseus
D(2) dopamine receptor [4] = target: D(2) dopamine receptor (Rattus norvegicus, UniProt P61169); experiment: Compound was tested for antagonistic activity against D2 receptor from rat striatum, used [3H]raclopride as radioligand; format: functional
[5] = (§2) Intrinsic activity was 100% of highest possible agonist.; format: functional; summary of the method: as §1
[6] = as §2; format: functional; remark: listed apart in the source
D(2) dopamine receptor [7] = target: T1, D(2) dopamine receptor; experiment: Intrinsic activity was Determined; format: functional
[8] = Intrinsic activity was 0%of highest possible antagonist.; format: functional; summary of the method: as §1

D(2) dopamine receptor (Rattus norvegicus, UniProt P61169), sequence (P61169 whole entry): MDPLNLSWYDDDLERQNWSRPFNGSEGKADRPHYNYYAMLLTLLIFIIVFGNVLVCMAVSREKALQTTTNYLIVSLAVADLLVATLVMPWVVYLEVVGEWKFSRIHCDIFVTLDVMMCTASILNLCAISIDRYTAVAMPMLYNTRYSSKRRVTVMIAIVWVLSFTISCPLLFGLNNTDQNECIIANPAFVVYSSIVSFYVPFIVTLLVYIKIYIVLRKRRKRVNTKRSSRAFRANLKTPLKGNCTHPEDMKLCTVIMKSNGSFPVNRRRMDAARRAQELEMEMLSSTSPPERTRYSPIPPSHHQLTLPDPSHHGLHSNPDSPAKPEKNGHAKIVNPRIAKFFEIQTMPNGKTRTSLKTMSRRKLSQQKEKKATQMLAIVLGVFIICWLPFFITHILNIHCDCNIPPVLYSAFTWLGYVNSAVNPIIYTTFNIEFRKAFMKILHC
T1 sequence (P14416 whole entry): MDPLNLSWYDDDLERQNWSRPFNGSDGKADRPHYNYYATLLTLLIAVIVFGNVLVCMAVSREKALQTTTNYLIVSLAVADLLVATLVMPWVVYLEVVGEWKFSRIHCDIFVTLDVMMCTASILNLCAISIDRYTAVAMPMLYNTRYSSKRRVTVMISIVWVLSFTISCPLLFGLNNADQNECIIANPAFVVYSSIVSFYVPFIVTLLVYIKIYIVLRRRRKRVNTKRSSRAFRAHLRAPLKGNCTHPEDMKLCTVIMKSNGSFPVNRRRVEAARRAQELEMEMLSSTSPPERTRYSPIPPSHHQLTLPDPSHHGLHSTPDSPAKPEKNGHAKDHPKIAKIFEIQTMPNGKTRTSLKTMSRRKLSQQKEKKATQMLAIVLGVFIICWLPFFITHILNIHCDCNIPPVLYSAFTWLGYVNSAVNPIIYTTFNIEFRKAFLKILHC

Row | Compound | Intrinsic activity (D(2) dopamine receptor [1]) | Ki (D(2) dopamine receptor [3]) | Ki (D(2) dopamine receptor [4]) | also measured
1 | CCCN1[C@@H](C)C[C@@H]2Cc3cccc(OC)c3C[C@@H]21 | 21% | – | – | Ki [2]: 11 nM
2 | CCCN1[C@H](C)C[C@@H]2Cc3cccc(OC)c3C[C@@H]21 | – | – | – | Ki [2]: 384 nM
3 | Cc1[nH]c2cccc3c2c1C[C@@H]1C3C[C@H](NC(=O)C(C)(C)C)CN1C (some centres undefined) | 11% | 3.1 nM | – | –
4 | CN1C[C@@H](NC(=O)C(C)(C)C)CC2c3cccc4[nH]c(Cl)c(c34)C[C@H]21 (some centres undefined) | 0% | 3.6 nM | 0.47 nM | –
5 | C=CCN1CC[C@H]2c3c(cccc3OC)CC[C@H]21 [listing 1 of 2 here] | – | 6.7 nM | – | –
6 | CCCN(CCC)[C@@H]1Cc2cccc3[nH]c(=O)n(c23)C1 | – | 1.7 nM | 5.4 nM | –
7 | CCCN[C@@H]1CCc2c(OC)cccc2[C@@H]1C | 3% | 14 nM | 179 nM | –
8 | CCCN(CCC)[C@@H]1CCc2c(OC)cccc2[C@@H]1C | 0 | 13 nM | 22 nM | –
9 | CCCN1CC[C@H]2c3c(cccc3OC)CC[C@H]21 [listing 1 of 2 here] | – | – | – | Ki [2]: 0.2 nM
10 | C=CCN1CC[C@H]2c3cccc(O)c3CC[C@H]21 | 22% | 108 nM | 49 nM | –
11 | C=CCN1CC[C@@H]2c3cccc(O)c3CC[C@@H]21 | 47% | 59 nM | 259 nM | –
12 | C=CCN1CC[C@@H]2c3cccc(OC)c3CC[C@@H]21 | – | – | > 1000 nM | –
13 | C=CCN1CC[C@@H]2Cc3c(O)cccc3C[C@H]21 | 106% | – | – | –
14 | C=CCN1CC[C@@H]2Cc3c(cccc3OC)C[C@H]21 | – | – | – | Intrinsic activity [5]: 100%
15 | C=CCN1CC[C@H]2c3c(cccc3OC)CC[C@H]21 [listing 2 of 2 here] | 24% | – | – | –
16 | C=CCN1CC[C@H]2c3cccc(OC)c3CC[C@H]21 | 0% | – | – | –
17 | CCCN(CCC)[C@@H]1Cc2cccc3nc(O)n(c23)C1 | – | – | – | Intrinsic activity [6]: 91
18 | CCCN1CC[C@@H]2Cc3c(O)cccc3C[C@H]21 | 109% | – | – | –
19 | CCCN1CC[C@@H]2Cc3c(cccc3OC)C[C@H]21 | 37% | – | – | –

Row | Compound | Intrinsic activity (D(2) dopamine receptor [1]) | Ki (D(2) dopamine receptor [3]) | Ki (D(2) dopamine receptor [4]) | also measured
20 | CCCN1CC[C@H]2c3c(cccc3OC)CC[C@H]21 [listing 2 of 2 here] | 37% | – | – | –
21 | CCCN1C[C@H](CSC)C[C@@H]2c3cccc4[nH]cc(c34)C[C@H]21 | 66% | – | – | –
22 | C=CCN1CCC2Cc3c(cccc3OC)C[C@H]21 (mixture of isomers) | – | – | > 1000 nM | Intrinsic activity [5]: 100%
23 | CCCN1CCC2Cc3c(O)cccc3C[C@H]21 (mixture of isomers) | 79% | 2.4 nM | 17 nM | –
24 | C=CCN1CCC2c3cccc(OC)c3CC[C@@H]21 (mixture of isomers) | 0% | – | 99 nM | –
25 | CCCN1CCC2Cc3c(cccc3OC)C[C@H]21 (mixture of isomers) | 100% | 100 nM | 877 nM | –
26 | C=CCN1CCC2Cc3c(O)cccc3C[C@H]21 (mixture of isomers) | 91% | 1.4 nM | 25 nM | –
27 | C=CCN1CCC2c3cccc(OC)c3CC[C@H]21 (mixture of isomers) | 0% | – | – | –
28 | C=CCN1CCC2c3c(O)cccc3CCC21 (racemic) | 13% | – | 25 nM | –
29 | CCCN1CCC2Cc3c(O)cccc3CC21 (racemic) | 61% | 11 nM | 296 nM | –
30 | C=CCN1CCC2Cc3c(cccc3OC)CC21 (racemic) | – | – | 429 nM | –
31 | CCCN(CCC)[C@@H]1Cc2cccc3c2N(C1)C(=O)NC3 (racemic) | 30% | 58 nM | > 1000 nM | –
32 | CCCN(CCC)[C@@H]1Cc2cccc3ccc(=O)n(c23)C1 (racemic) | 79% | 3.5 nM | 18.8 nM | –
33 | C=CCN1CC[C@H]2c3c(cccc3OC)CC[C@H]21 (racemic) [listing 1 of 2 here] | – | 7 nM | – | –
34 | C=CCN1CCC2c3c(cccc3OC)CCC21 (racemic) | 0% | 8.5 nM | – | –
35 | CCCN(CCC)[C@@H]1Cc2cccc3c2N(CC(=O)N3)C1 (racemic) | 70% | – | 28 nM | –
36 | CCCN(CCC)[C@@H]1Cc2cccc3nc(S)n(c23)C1 (racemic) | 100% | 0.6 nM | 39 nM | –
37 | CCCN1C[C@H]2c3c(cccc3OC)CC[C@H]21 (racemic) | – | – | 329 nM | –
38 | CCCN1CC[C@H]2c3c(cccc3OC)CC[C@H]21 (racemic) | – | – | > 1000 nM | –

Row | Compound | Intrinsic activity (D(2) dopamine receptor [1]) | Ki (D(2) dopamine receptor [3]) | Ki (D(2) dopamine receptor [4]) | also measured
39 | C=CCN1CC[C@H]2c3c(O)cccc3CC[C@H]21 (racemic) | – | 153 nM | – | Intrinsic activity (D(2) dopamine receptor [7]): 7%
40 | Oc1cccc2c1CC[C@@H]1NCCC[C@@H]21 (racemic) | 53 | 11 nM | 38 nM | –
41 | C=CCN1CC[C@H]2c3c(cccc3OC)CC[C@H]21 (racemic) [listing 2 of 2 here] | 15% | – | – | –
42 | CCCN1CC[C@H]2c3cccc(OC)c3CC[C@@H]21 (racemic) | – | – | – | Intrinsic activity [8]: 0%
43 | CCCN1CCC2c3cccc(O)c3CCC21 (racemic; 14a) [listing 1 of 2 here] | – | 93 nM | 33 nM | –
44 | CCCN1CCC2c3cccc(O)c3CCC21 (racemic; 14a) [listing 2 of 2 here] | 28% | – | – | –
45 | C=CCN1CCC2c3cccc(O)c3CCC21 (racemic; 14c) [listing 1 of 2 here] | – | 4.1 nM | – | –
46 | C=CCN1CCC2c3cccc(O)c3CCC21 (racemic; 14c) [listing 2 of 2 here] | 44% | – | – | –
47 | CCCN1CCC2c3cccc(O)c3CCC21 (racemic; 15a) [listing 1 of 2 here] | – | 218 nM | > 1000 nM | –
48 | CCCN1CCC2c3cccc(O)c3CCC21 (racemic; 15a) [listing 2 of 2 here] | 1% | – | – | –
49 | C=CCN1CCC2c3cccc(O)c3CCC21 (racemic; 15c) [listing 1 of 2 here] | – | 75 nM | 198 nM | –
50 | C=CCN1CCC2c3cccc(O)c3CCC21 (racemic; 15c) [listing 2 of 2 here] | 29% | – | – | –
51 | C=CCN1CC[C@H]2Cc3c(O)cccc3CC21 (single isomer, unassigned) | 21% | 235 nM | 47 nM | –
52 | CCCN1CC[C@H]2Cc3c(O)cccc3CC21 (single isomer, unassigned) | 18% | 917 nM | > 630 nM | –
53 | CCCN1CC[C@H]2c3c(cccc3OC)CC[C@H]21 (single isomer, unassigned) | – | – | > 1000 nM | –
54 | CCCN1CC[C@H]2c3c(O)cccc3CC[C@H]21 (single isomer, unassigned) [listing 1 of 2 here] | – | < 50 nM | – | –
55 | C=CCN1CC[C@H]2Cc3c(cccc3OC)CC21 (single isomer, unassigned) | – | – | – | Intrinsic activity [8]: 0%
56 | C=CCN1CC[C@H]2c3c(cccc3OC)CC[C@H]21 (single isomer, unassigned) | 17% | – | – | –
57 | CCCN1CC[C@H]2c3c(O)cccc3CC[C@H]21 (single isomer, unassigned) [listing 2 of 2 here] | – | – | – | Intrinsic activity (D(2) dopamine receptor [7]): 0%
